Laboratory results: ChEMBL document CHEMBL1138520, “Molecular and conformational determinants of pituitary adenylate cyclase-activating polypeptide (PACAP) for activation of the PAC1 receptor” (J Med Chem, 2009)
Where a SMILES comes first, the peptide text is derived from it. [ ]: non-standard residue; d: D form. 1Nal = N[C@@H](Cc1cccc2ccccc12)C(=O)O

What was measured:
[1] = molecular target: T1, Pituitary adenylate cyclase-activating polypeptide type I receptor (Homo sapiens, UniProt P41586); assay: Agonist activity at human recombinant PAC1 receptor expressed in CHO cells assessed as PACAP38-induced calcium mobilization by FLIPR assay; assay type: functional, cell-based
In short: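 CHO cells stably expressing recombinant human PAC1, plated 24 h before assay, loaded with fluo-4 AM for 60 min at 37 °C in the dark, then rinsed into HBSS for 15 min at 37 °C. EC50 and efficacy came from nonlinear regression; 4-10 independent assays in duplicate.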
Target sequence in this assay (P41586 whole entry): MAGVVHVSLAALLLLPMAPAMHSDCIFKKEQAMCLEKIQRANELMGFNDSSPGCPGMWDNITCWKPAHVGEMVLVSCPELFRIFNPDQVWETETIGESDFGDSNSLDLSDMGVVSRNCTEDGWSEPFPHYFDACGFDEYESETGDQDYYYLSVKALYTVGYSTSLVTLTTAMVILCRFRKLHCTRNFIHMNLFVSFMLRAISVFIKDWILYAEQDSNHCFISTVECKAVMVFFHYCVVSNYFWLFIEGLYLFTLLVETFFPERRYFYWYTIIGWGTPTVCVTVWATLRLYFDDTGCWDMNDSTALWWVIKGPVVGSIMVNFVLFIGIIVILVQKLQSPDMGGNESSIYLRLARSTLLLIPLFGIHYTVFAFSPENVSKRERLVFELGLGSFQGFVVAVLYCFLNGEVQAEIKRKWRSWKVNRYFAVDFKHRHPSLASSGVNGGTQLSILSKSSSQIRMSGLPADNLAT

[2] = molecular target: T1, Pituitary adenylate cyclase-activating polypeptide type I receptor; assay: Displacement of [125I]Ac-PACAP27 from human recombinant PAC1 receptor expressed in CHO cells by gamma- counter; assay type: cell-based
Target sequence in this assay (P41586 whole entry): as above

[3] = molecular target: T1, Pituitary adenylate cyclase-activating polypeptide type I receptor; assay: Agonist activity at human recombinant PAC1 receptor expressed in CHO cells assessed as PACAP38-induced calcium mobilization by FLIPR assay relative to PACAP38; assay type: functional, cell-based
In short: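 CHO cells stably expressing recombinant human PAC1, plated 24 h before assay, loaded with fluo-4 AM for 60 min at 37 °C in the dark, then rinsed into HBSS for 15 min at 37 °C. Peptide was added 18 s into a 150 s read (ex 480/em 525 nm), at final concentrations of 1 × 10-12 to 1 × 10^-5 M. Response was normalised to 1 × 10^-5 M PACAP38 on each plate. EC50 and efficacy came from nonlinear regression; 4-10 independent assays in duplicate.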
Target sequence in this assay (P41586 21-468 limits assumed): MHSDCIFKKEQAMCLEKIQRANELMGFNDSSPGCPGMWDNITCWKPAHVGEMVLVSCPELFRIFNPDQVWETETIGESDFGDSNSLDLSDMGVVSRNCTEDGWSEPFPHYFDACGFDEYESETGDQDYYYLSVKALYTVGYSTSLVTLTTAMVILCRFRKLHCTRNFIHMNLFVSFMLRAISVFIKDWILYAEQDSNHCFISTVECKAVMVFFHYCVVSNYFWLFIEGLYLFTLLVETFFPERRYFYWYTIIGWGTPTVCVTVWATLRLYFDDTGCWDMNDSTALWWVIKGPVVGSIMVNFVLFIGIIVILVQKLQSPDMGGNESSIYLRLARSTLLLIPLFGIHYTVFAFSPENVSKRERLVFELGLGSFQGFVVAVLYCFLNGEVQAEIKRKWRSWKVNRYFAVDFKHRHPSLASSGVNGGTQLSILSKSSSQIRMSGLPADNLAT

| SMILES | EC50 [1] [nM] | IC50 [2] [nM] | Emax [3] [%] |
| --- | --- | --- | --- |
| CC[C@H](C)[C@H](NC(=O)CNC(=O)[C@H](CC(=O)O)NC(=O)[C@@H]1CCCN1C(=O)[C@@H](N)Cc1cnc[nH]1)C(=O)N[C@@H](Cc1ccccc1)C(=O)N[C@H](C(=O)N[C@@H](CC(=O)O)C(=O)N[C@@H](CO)C(=O)N[C@@H](Cc1ccc(O)cc1)C(=O)N[C@@H](CO)C(=O)N[C@@H](CCCNC(=N)N)C(=O)N[C@@H](Cc1ccc(O)cc1)C(=O)N[C@@H](CCCNC(=N)N)C(=O)N[C@@H](CCCCN)C(=O)N[C@@H](CCC(N)=O)C(=O)N[C@@H](CCSC)C(=O)N[C@@H](C)C(=O)N[C@H](C(=O)N[C@@H](CCCCN)C(=O)N[C@@H](CCCCN)C(=O)N[C@@H](Cc1ccc(O)cc1)C(=O)N[C@@H](CC(C)C)C(=O)N[C@@H](C)C(=O)N[C@@H](C)C(=O)N[C@H](C(=O)N[C@@H](CC(C)C)C(=O)NCC(=O)N[C@@H](CCCCN)C(=O)N[C@@H](CCCNC(=N)N)C(=O)N[C@@H](Cc1ccc(O)cc1)C(=O)N[C@@H](CCCCN)C(=O)N[C@@H](CCC(N)=O)C(=O)N[C@@H](CCCNC(=N)N)C(=O)N[C@H](C(=O)N[C@@H](CCCCN)C(=O)N[C@@H](CC(N)=O)C(=O)N[C@@H](CCCCN)C(N)=O)C(C)C)C(C)C)C(C)C)[C@@H](C)O | 4.1 | 8.5 | 89.3 |
| CC[C@H](C)[C@H](NC(=O)CNC(=O)[C@H](CC(N)=O)NC(=O)[C@H](CO)NC(=O)[C@@H](N)Cc1cnc[nH]1)C(=O)N[C@@H](Cc1ccccc1)C(=O)N[C@H](C(=O)N[C@@H](CC(=O)O)C(=O)N[C@@H](CO)C(=O)N[C@@H](Cc1ccc(O)cc1)C(=O)N[C@@H](CO)C(=O)N[C@@H](CCCNC(=N)N)C(=O)N[C@@H](Cc1ccc(O)cc1)C(=O)N[C@@H](CCCNC(=N)N)C(=O)N[C@@H](CCCCN)C(=O)N[C@@H](CCC(N)=O)C(=O)N[C@@H](CCSC)C(=O)N[C@@H](C)C(=O)N[C@H](C(=O)N[C@@H](CCCCN)C(=O)N[C@@H](CCCCN)C(=O)N[C@@H](Cc1ccc(O)cc1)C(=O)N[C@@H](CC(C)C)C(=O)N[C@@H](C)C(=O)N[C@@H](C)C(=O)N[C@H](C(=O)N[C@@H](CC(C)C)C(=O)NCC(=O)N[C@@H](CCCCN)C(=O)N[C@@H](CCCNC(=N)N)C(=O)N[C@@H](Cc1ccc(O)cc1)C(=O)N[C@@H](CCCCN)C(=O)N[C@@H](CCC(N)=O)C(=O)N[C@@H](CCCNC(=N)N)C(=O)N[C@H](C(=O)N[C@@H](CCCCN)C(=O)N[C@@H](CC(N)=O)C(=O)N[C@@H](CCCCN)C(N)=O)C(C)C)C(C)C)C(C)C)[C@@H](C)O (H-HSNGIFTDSYSRYRKQMAVKKYLAAVLGKRYKQRVKNK-NH2) | 52.2 | 9.2 | 22.1 |
| CC[C@H](C)[C@H](NC(=O)CNC(=O)[C@H](CC(=O)O)NC(=O)[C@H](CO)NC(=O)[C@@H](N)Cc1cnc[nH]1)C(=O)N[C@@H](C)C(=O)N[C@H](C(=O)N[C@@H](CC(=O)O)C(=O)N[C@@H](CO)C(=O)N[C@@H](Cc1ccc(O)cc1)C(=O)N[C@@H](CO)C(=O)N[C@@H](CCCNC(=N)N)C(=O)N[C@@H](Cc1ccc(O)cc1)C(=O)N[C@@H](CCCNC(=N)N)C(=O)N[C@@H](CCCCN)C(=O)N[C@@H](CCC(N)=O)C(=O)N[C@@H](CCSC)C(=O)N[C@@H](C)C(=O)N[C@H](C(=O)N[C@@H](CCCCN)C(=O)N[C@@H](CCCCN)C(=O)N[C@@H](Cc1ccc(O)cc1)C(=O)N[C@@H](CC(C)C)C(=O)N[C@@H](C)C(=O)N[C@@H](C)C(=O)N[C@H](C(=O)N[C@@H](CC(C)C)C(=O)NCC(=O)N[C@@H](CCCCN)C(=O)N[C@@H](CCCNC(=N)N)C(=O)N[C@@H](Cc1ccc(O)cc1)C(=O)N[C@@H](CCCCN)C(=O)N[C@@H](CCC(N)=O)C(=O)N[C@@H](CCCNC(=N)N)C(=O)N[C@H](C(=O)N[C@@H](CCCCN)C(=O)N[C@@H](CC(N)=O)C(=O)N[C@@H](CCCCN)C(N)=O)C(C)C)C(C)C)C(C)C)[C@@H](C)O (H-HSDGIATDSYSRYRKQMAVKKYLAAVLGKRYKQRVKNK-NH2) | 17.3 | 208 | 50.4 |
| CC[C@H](C)[C@H](NC(=O)CNC(=O)[C@H](CC(=O)O)NC(=O)[C@H](CO)N(C)C(=O)[C@@H](N)Cc1cnc[nH]1)C(=O)N[C@@H](Cc1ccccc1)C(=O)N[C@H](C(=O)N[C@@H](CC(=O)O)C(=O)N[C@@H](CO)C(=O)N[C@@H](Cc1ccc(O)cc1)C(=O)N[C@@H](CO)C(=O)N[C@@H](CCCNC(=N)N)C(=O)N[C@@H](Cc1ccc(O)cc1)C(=O)N[C@@H](CCCNC(=N)N)C(=O)N[C@@H](CCCCN)C(=O)N[C@@H](CCC(N)=O)C(=O)N[C@@H](CCSC)C(=O)N[C@@H](C)C(=O)N[C@H](C(=O)N[C@@H](CCCCN)C(=O)N[C@@H](CCCCN)C(=O)N[C@@H](Cc1ccc(O)cc1)C(=O)N[C@@H](CC(C)C)C(=O)N[C@@H](C)C(=O)N[C@@H](C)C(=O)N[C@H](C(=O)N[C@@H](CC(C)C)C(=O)NCC(=O)N[C@@H](CCCCN)C(=O)N[C@@H](CCCNC(=N)N)C(=O)N[C@@H](Cc1ccc(O)cc1)C(=O)N[C@@H](CCCCN)C(=O)N[C@@H](CCC(N)=O)C(=O)N[C@@H](CCCNC(=N)N)C(=O)N[C@H](C(=O)N[C@@H](CCCCN)C(=O)N[C@@H](CC(N)=O)C(=O)N[C@@H](CCCCN)C(N)=O)C(C)C)C(C)C)C(C)C)[C@@H](C)O | 110 | 9.1 | 87.7 |
| CC[C@H](C)[C@H](NC(=O)[C@H](C)NC(=O)[C@H](CC(=O)O)NC(=O)[C@H](CO)NC(=O)[C@@H](N)Cc1cnc[nH]1)C(=O)N[C@@H](Cc1ccccc1)C(=O)N[C@H](C(=O)N[C@@H](CC(=O)O)C(=O)N[C@@H](CO)C(=O)N[C@@H](Cc1ccc(O)cc1)C(=O)N[C@@H](CO)C(=O)N[C@@H](CCCNC(=N)N)C(=O)N[C@@H](Cc1ccc(O)cc1)C(=O)N[C@@H](CCCNC(=N)N)C(=O)N[C@@H](CCCCN)C(=O)N[C@@H](CCC(N)=O)C(=O)N[C@@H](CCSC)C(=O)N[C@@H](C)C(=O)N[C@H](C(=O)N[C@@H](CCCCN)C(=O)N[C@@H](CCCCN)C(=O)N[C@@H](Cc1ccc(O)cc1)C(=O)N[C@@H](CC(C)C)C(=O)N[C@@H](C)C(=O)N[C@@H](C)C(=O)N[C@H](C(=O)N[C@@H](CC(C)C)C(=O)NCC(=O)N[C@@H](CCCCN)C(=O)N[C@@H](CCCNC(=N)N)C(=O)N[C@@H](Cc1ccc(O)cc1)C(=O)N[C@@H](CCCCN)C(=O)N[C@@H](CCC(N)=O)C(=O)N[C@@H](CCCNC(=N)N)C(=O)N[C@H](C(=O)N[C@@H](CCCCN)C(=O)N[C@@H](CC(N)=O)C(=O)N[C@@H](CCCCN)C(N)=O)C(C)C)C(C)C)C(C)C)[C@@H](C)O (H-HSDAIFTDSYSRYRKQMAVKKYLAAVLGKRYKQRVKNK-NH2) | 7.4 | 9.84 | 90.2 |
| CC[C@H](C)[C@H](NC(=O)CNC(=O)[C@H](CC(N)=O)NC(=O)[C@H](CO)NC(=O)[C@@H](N)Cc1cnc[nH]1)C(=O)N[C@@H](Cc1ccccc1)C(=O)N[C@H](C(=O)N[C@@H](CC(=O)O)C(=O)N[C@@H](CO)C(=O)N[C@@H](Cc1ccc(O)cc1)C(=O)N[C@@H](CO)C(=O)N[C@@H](CCCNC(=N)N)C(=O)N[C@@H](Cc1ccc(O)cc1)C(=O)N[C@@H](CCCNC(=N)N)C(=O)N[C@@H](CCCCN)C(=O)N[C@@H](CCC(N)=O)C(=O)N[C@@H](CCSC)C(=O)N[C@@H](C)C(=O)N[C@H](C(=O)N[C@@H](CCCCN)C(=O)N[C@@H](CCCCN)C(=O)N[C@@H](Cc1ccc(O)cc1)C(=O)N[C@@H](CC(C)C)C(=O)N[C@@H](C)C(=O)N[C@@H](C)C(=O)N[C@H](C(=O)N[C@@H](CC(C)C)C(N)=O)C(C)C)C(C)C)[C@@H](C)O | 140 | 284 | 91.2 |
| CC[C@H](C)[C@H](NC(=O)CNC(=O)[C@H](CC(=O)O)NC(=O)[C@H](CO)NC(=O)[C@@H](N)Cc1cnc[nH]1)C(=O)N[C@@H](Cc1cccc2ccccc12)C(=O)N[C@H](C(=O)N[C@@H](CC(=O)O)C(=O)N[C@@H](CO)C(=O)N[C@@H](Cc1ccc(O)cc1)C(=O)N[C@@H](CO)C(=O)N[C@@H](CCCNC(=N)N)C(=O)N[C@@H](Cc1ccc(O)cc1)C(=O)N[C@@H](CCCNC(=N)N)C(=O)N[C@@H](CCCCN)C(=O)N[C@@H](CCC(N)=O)C(=O)N[C@@H](CCSC)C(=O)N[C@@H](C)C(=O)N[C@H](C(=O)N[C@@H](CCCCN)C(=O)N[C@@H](CCCCN)C(=O)N[C@@H](Cc1ccc(O)cc1)C(=O)N[C@@H](CC(C)C)C(=O)N[C@@H](C)C(=O)N[C@@H](C)C(=O)N[C@H](C(=O)N[C@@H](CC(C)C)C(=O)NCC(=O)N[C@@H](CCCCN)C(=O)N[C@@H](CCCNC(=N)N)C(=O)N[C@@H](Cc1ccc(O)cc1)C(=O)N[C@@H](CCCCN)C(=O)N[C@@H](CCC(N)=O)C(=O)N[C@@H](CCCNC(=N)N)C(=O)N[C@H](C(=O)N[C@@H](CCCCN)C(=O)N[C@@H](CC(N)=O)C(=O)N[C@@H](CCCCN)C(N)=O)C(C)C)C(C)C)C(C)C)[C@@H](C)O (H-HSDGI[1Nal]TDSYSRYRKQMAVKKYLAAVLGKRYKQRVKNK-NH2) | 1.4 | 5 | 106 |
| CC[C@H](C)[C@H](NC(=O)CNC(=O)[C@H](C)NC(=O)[C@H](CO)NC(=O)[C@@H](N)Cc1cnc[nH]1)C(=O)N[C@@H](Cc1ccccc1)C(=O)N[C@H](C(=O)N[C@@H](CC(=O)O)C(=O)N[C@@H](CO)C(=O)N[C@@H](Cc1ccc(O)cc1)C(=O)N[C@@H](CO)C(=O)N[C@@H](CCCNC(=N)N)C(=O)N[C@@H](Cc1ccc(O)cc1)C(=O)N[C@@H](CCCNC(=N)N)C(=O)N[C@@H](CCCCN)C(=O)N[C@@H](CCC(N)=O)C(=O)N[C@@H](CCSC)C(=O)N[C@@H](C)C(=O)N[C@H](C(=O)N[C@@H](CCCCN)C(=O)N[C@@H](CCCCN)C(=O)N[C@@H](Cc1ccc(O)cc1)C(=O)N[C@@H](CC(C)C)C(=O)N[C@@H](C)C(=O)N[C@@H](C)C(=O)N[C@H](C(=O)N[C@@H](CC(C)C)C(N)=O)C(C)C)C(C)C)[C@@H](C)O | 538 | 602 | 18.4 |
